Results taken from ChEMBL document CHEMBL3813648, “Synthesis and evaluation of antioxidant phenolic diaryl hydrazones as potent antiangiogenic agents in atherosclerosis” (Bioorg Med Chem, 2016).
The source made the active and inactive calls. No cut-off for these calls is given here.

Experiments:
[1] = Antioxidant activity in HMEC1 assessed as inhibition of cell induced LDL oxidation by measuring TBARS level at 1 uM relative to control; assay type: functional, Homo sapiens, HMEC-1; design: scale not given: the % may be the effect or the level left
In short: (§1)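 HMEC-1 (passage 30-36) in serum-free RPMI 1640 with native human LDL (100 µg apoB/mL). Agent added with the LDL in DMSO (0.1% final), 14 h at 37 °C. TBARS measured in the medium and expressed as % of LDL-plus-vehicle control; Trolox reference. Mean ± SEM of 4 experiments.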

[2] = Antioxidant activity in HMEC1 assessed as inhibition of cell induced LDL oxidation by measuring TBARS level at 10 uM relative to control; assay type: functional, Homo sapiens, HMEC-1; design: scale not given: the % may be the effect or the level left; in short: as §1
[3] = Cytoprotective activity in HMEC1 assessed as inhibition of oxidized LDL induced toxicity measured as residual viability at 1 uM after 24 hrs by MTT assay (reference value: 20 +/- 5 %); assay type: functional, Homo sapiens, HMEC-1
[4] = Cytoprotective activity in HMEC1 assessed as inhibition of oxidized LDL induced toxicity measured as residual viability at 10 uM after 24 hrs by MTT assay (reference value: 20 +/- 5 %); assay type: functional, Homo sapiens, HMEC-1
[5] = Antioxidant activity assessed as inhibition of DPPH free radical scavenging activity after 60 mins by UV-Visible spectrophotometry; assay type: physicochemical
In short: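 Reduction of ethanolic DPPH radical read by absorbance at 517 nm at 0 and after 60 min at room temperature. I% = 100×(A0−A60)/A0. IC50 is the concentration giving 50% radical inhibition. Run in triplicate, mean ± SEM; Trolox reference.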

[6] = Cytotoxicity against HMEC1 assessed as cell viability at 1 uM after 24 hrs by MTT assay in absence of oxidized LDL; design: species or system HMEC-1; details: human, HMEC1 cells; read-out: Activity
[7] = Cytotoxicity against HMEC1 assessed as cell viability at 10 uM after 24 hrs by MTT assay in absence of oxidized LDL; design: species or system HMEC-1; details: human, HMEC1 cells; read-out: Activity
HMEC-1 [8] = assay: Antiangiogenic activity in HMEC1 assessed as inhibition of oxidized LDL induced tube formation at 10 uM after 18 hrs by calcein staining based fluorescence microscopy; assay type: functional; details: Homo sapiens
In short: (§2)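 HMEC-1 (passage 30-36, serum-starved 24 h) seeded at 30,000 cells/well on Matrigel. Grown 18 h at 37 °C in MCDB-131 with UV-C mildly oxidized LDL (20 µg/mL) ± agent (10 µM). Controls were 0.1% FBS (negative) and 2.5% FBS (positive). Calcein stain (1 µM, 30 min), then fluorescence microscopy. Linked cells counted as % of total cells; mean ± SEM, 4 experiments.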

HMEC-1 [9] = assay: Inhibition of oxidized LDL induced intracellular ROS formation in HMEC1 at 10 uM preincubated for 30 to 40 mins followed by H2DCFDA-AM addition by fluorescence analysis; assay type: functional, cell-based; details: Homo sapiens
In short: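 HMEC-1 given oxLDL (20 µg/mL) ± agent (10 µM) for 40 min. H2DCFDA-AM (5 µM final) added 30 min before the end, then cells washed three times with PBS. Homogenate fluorescence read at ex 495/em 520 nm as a ratio to unstimulated control. Mean ± SEM, 4 experiments.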

[10] = Antiangiogenic activity in HMEC1 assessed as inhibition of oxidized LDL induced tube formation measured as residual tube at 10 uM after 18 hrs by calcein staining based fluorescence microscopy; assay type: functional, Homo sapiens, HMEC-1; in short: as §2
[11] = Antioxidant activity assessed as inhibition of DPPH free radical scavenging activity by EPR spectrophotometry; assay type: physicochemical
In short: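 DPPH radical scavenging measured by EPR spectroscopy instead of absorbance at 517 nm, used where staining prevented the absorbance reading; value given as IC50 for 50% DPPH radical inhibition.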

Row | SMILES | IC50 [5] [µM] | IC50 [11] [µM] | Activity [1] [%] | Activity [2] [%] | Activity [3] [%] | Activity [4] [%] | viability at 24 h, 1 µM [6] [%] | viability at 24 h, 10 µM [7] [%] | antiangiogenic activity (active/not active) (HMEC-1 [8]) | ROS inhibition (active/not active) (HMEC-1 [9]) | Activity [10] [%]
1 | COc1cc(/C=N/N=c2\[nH]ncc3ccccc23)cc(-c2cc(/C=N/N=c3/[nH]ncc4ccccc34)cc(OC)c2O)c1O.Cl.Cl | – | – | 56 | 8 | 52 | 99 | – | – | – | – | –
2 | COc1cc(/C=N/Nc2nc3ccccc3s2)cc(-c2cc(/C=N/Nc3nc4ccccc4s3)cc(OC)c2O)c1O | 27.7 | – | 19 | 7 | 58 | 91 | 90 | 78 | Active | Active | –
3 | COc1cc(/C=N/NC(=O)OCc2ccccc2)cc(-c2cc(/C=N/NC(=O)OCc3ccccc3)cc(OC)c2O)c1O | 59.7 | – | 18 | 5 | 52 | 90 | 91 | 85 | Active | Active | –
4 | COc1cc(/C=N/Nc2nncc3ccccc23)cc(-c2cc(/C=N/Nc3nncc4ccccc34)cc(OC)c2O)c1O | 9.7 | – | – | – | – | – | 109 | 98 | Active | Active | –
5 | COc1cc(/C=N/N=c2/[nH]ncc3ccccc23)cc(Oc2cc(/C=N/N=c3/[nH]ncc4ccccc34)cc(OC)c2O)c1O.Cl.Cl | 11.5 | – | 37 | 10 | 56 | 72 | 95 | 90 | – | Active | <5
6 | COc1cc(C=O)cc(Oc2cc(C=O)cc(OC)c2O)c1O | 289 | – | 95 | 87 | 32 | 35 | 89 | 85 | – | – | –
7 | Cc1c(C)c2c(c(C)c1O)CCC(C)(C(=O)O)O2 (configuration not stated) [TROLOX] | 20.1 | 17.7 | 57 | 10 | 45 | 68 | 98 | 95 | Active | Active | 20
8 | COc1cc(C=O)cc(-c2cc(C=O)cc(OC)c2O)c1O | 382 | – | 103 | 88 | 19 | 21 | 100 | 99 | – | – | –
9 | COc1cc(/C=N/Nc2nc3ccccc3s2)cc(Oc2cc(/C=N/Nc3nc4ccccc4s3)cc(OC)c2O)c1O | 8.6 | – | 93 | 12 | 51 | 69 | 93 | 80 | Active | Active | –

Now from value to molecule, other results behind:

Row | IC50 [5] [µM] | IC50 [11] [µM] | SMILES | Activity [1] [%] | Activity [2] [%] | Activity [3] [%] | Activity [4] [%] | viability at 24 h, 1 µM [6] [%] | viability at 24 h, 10 µM [7] [%] | antiangiogenic activity (active/not active) (HMEC-1 [8]) | ROS inhibition (active/not active) (HMEC-1 [9]) | Activity [10] [%]
10 | 19.8 | – | COc1cc(/C=N/NC(=O)c2cc(C)n[nH]2)cc(Oc2cc(/C=N/NC(=O)c3cc(C)n[nH]3)cc(OC)c2O)c1O | 97 | 91 | 41 | 65 | 95 | 100 | – | – | –
11 | 29.1 | – | COc1cc(/C=N/NC(=O)c2cc(C)n[nH]2)cc(-c2cc(/C=N/NC(=O)c3cc(C)n[nH]3)cc(OC)c2O)c1O | 99 | 71 | 14 | 40 | 107 | 105 | – | – | –
12 | 38.8 | – | COc1cc(/C=N/NC(=O)c2ccncc2)cc(-c2cc(/C=N/NC(=O)c3ccncc3)cc(OC)c2O)c1O | 112 | 92 | 18 | 19 | 100 | 88 | – | – | –
13 | 21.5 | – | COc1cc(/C=N/NC(=O)c2ccncc2)cc(Oc2cc(/C=N/NC(=O)c3ccncc3)cc(OC)c2O)c1O | 100 | 88 | 42 | 66 | 95 | 92 | – | – | –
14 | 23.6 | – | COc1cc(/C=N/NC(=O)OCc2ccccc2)cc(Oc2cc(/C=N/NC(=O)OCc3ccccc3)cc(OC)c2O)c1O | 28 | 6 | 51 | 69 | 102 | 94 | inactive | inactive | –
